Data as given in ChEMBL document CHEMBL4689842, “EUbOPEN Chemogenomics Library wave 1” (2021).
Several values for one entry are separate records, joined by “and”; a condition that tells them apart may be missing. Equal values may be shown once.

Columns and labels:
Assay type in all cases: toxicity, cell-based
Fibroblast [1] = assay: Multiplex assay against human fibroblast; settings: 1 µM, compound concentration 1 uM
Outline: (§1)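 At seeding, live cells were stained with Hoechst33342, BioTracker Green Microtubule Cytoskeleton Dye, MitoTracker Red and Annexin V Alexa Fluor 680. After compound addition they were imaged on a CQ1 microscope at 37°C and 5% CO2, and CellPathfinder machine-learning gating sorted them into Hoechst high-intensity objects or normal cells, with normal cells further split into healthy, pyknosed or fragmented nuclei and pyknosed cells into mitotic or apoptotic. Tubulin, mitochondrial-mass and membrane-permeability phenotypes are given as per cents of cells with healthy nuclei.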

HEK-293T [2] = assay: Multiplex assay against HEK293T; settings: human, 1 µM, compound concentration 1 uM; outline: as §1;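 as to Population Tubulin-Different-Phenotype (%): share of the cells with healthy nuclei that show this phenotype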
U2OS [3] = assay: Multiplex assay against U2OS; settings: human, 1 µM, compound concentration 1 uM; outline: as §1
HEK-293T [4] = assay: Incucyte cell viability with HEK293T; settings: human, 10 µM, compound concentration 10 uM; also: filed as whole numbers so only -1 and 0 and 1 occur
Fibroblast [5] = assay: Incucyte cell viability with human fibroblast; settings: 10 µM, compound concentration 10 uM; also: filed as whole numbers so only -1 and 0 and 1 occur
U2OS [6] = assay: Incucyte cell viability with U2OS; settings: human, 10 µM, compound concentration 10 uM; also: filed as whole numbers so only -1 and 0 and 1 occur
[7] = 0 h, replicate number 1, timepoint 0 hours
[8] = 6 h, replicate number 1, timepoint 6 hours
[9] = 12 h, replicate number 1, timepoint 12 hours
[10] = 18 h, replicate number 1, timepoint 18 hours
[11] = 24 h, replicate number 1, timepoint 24 hours
[12] = 12 h, replicate number 2, timepoint 12 hours

SMILES: CC[C@@H]1C(=O)N(C)c2cnc(Nc3ccc(C(=O)N[C@H]4CC[C@H](N5CCN(CC6CC6)CC5)CC4)cc3OC)nc2N1C(C)C [VOLASERTIB]
- Population Apoptotic (%) (Fibroblast [1]; 12 h, replicate 1): 76% and 71%
- Population Fragmented Nuclei (%) (Fibroblast [1]; 12 h, replicate 1): 43% and 28%
- Population Healthy Nuclei (%) (Fibroblast [1]; 12 h, replicate 1): 42% and 54%
- Population Hoechst High Intensity Objects (%) (Fibroblast [1]; 12 h, replicate 1): 14% and 22%
- Population Membrane Permeable-Phenotype (%) (Fibroblast [1]; 12 h, replicate 1): 9% and 7%
- Population Mitochondria Different-Phenotype (%) (Fibroblast [1]; 12 h, replicate 1): 6% and 11%
- Population Mitotic Cells (%) (Fibroblast [1]; 12 h, replicate 1): 24% and 28%
- Population Normal (%) (Fibroblast [1]; 12 h, replicate 1): 85% and 77%
- Population Pyknosed Nuclei (%) (Fibroblast [1]; 12 h, replicate 1): 13% and 16%
- Total Cell Count (Fibroblast [1]; 12 h, replicate 1): 213 and 342
- Population Apoptotic (%) (Fibroblast [1]; 12 h, replicate 2): 53% and 50%
- Population Fragmented Nuclei (%) (Fibroblast [1]; 12 h, replicate 2): 48% and 67%
- Population Healthy Nuclei (%) (Fibroblast [1]; 12 h, replicate 2): 32% and 24%
- Population Hoechst High Intensity Objects (%) (Fibroblast [1]; 12 h, replicate 2): 36% and 43%
- Population Membrane Permeable-Phenotype (%) (Fibroblast [1]; 12 h, replicate 2): 17% and 16%
- Population Mitochondria Different-Phenotype (%) (Fibroblast [1]; 12 h, replicate 2): 26% and 33%
- Population Mitotic Cells (%) (Fibroblast [1]; 12 h, replicate 2): 46% and 50%
- Population Normal (%) (Fibroblast [1]; 12 h, replicate 2): 63% and 56%
- Population Pyknosed Nuclei (%) (Fibroblast [1]; 12 h, replicate 2): 18% and 8%
- Population Tubulin-Different-Phenotype (%) (Fibroblast [1]; 12 h, replicate 2): 78% and 58%
- Total Cell Count (Fibroblast [1]; 12 h, replicate 2): 111 and 87
- Population Apoptotic (%) (Fibroblast [1]; 24 h, replicate 1): 84% and 80%
- Population Fragmented Nuclei (%) (Fibroblast [1]; 24 h, replicate 1): 23% and 37%
- Population Healthy Nuclei (%) (Fibroblast [1]; 24 h, replicate 1): 52% and 50%
- Population Hoechst High Intensity Objects (%) (Fibroblast [1]; 24 h, replicate 1): 31% and 16%
- Population Membrane Permeable-Phenotype (%) (Fibroblast [1]; 24 h, replicate 1): 7%
- Population Mitotic Cells (%) (Fibroblast [1]; 24 h, replicate 1): 15% and 19%
- Population Normal (%) (Fibroblast [1]; 24 h, replicate 1): 68% and 83%
- Population Pyknosed Nuclei (%) (Fibroblast [1]; 24 h, replicate 1): 24% and 11%
- Total Cell Count (Fibroblast [1]; 24 h, replicate 1): 319 and 221
- Population Apoptotic (%) (Fibroblast [1]; 24 h, replicate 2): 100% and 64%
- Population Fragmented Nuclei (%) (Fibroblast [1]; 24 h, replicate 2): 62% and 44%
- Population Healthy Nuclei (%) (Fibroblast [1]; 24 h, replicate 2): 36% and 33%
- Population Hoechst High Intensity Objects (%) (Fibroblast [1]; 24 h, replicate 2): 38%
- Population Membrane Permeable-Phenotype (%) (Fibroblast [1]; 24 h, replicate 2): 5% and 13%
- Population Mitochondria Different-Phenotype (%) (Fibroblast [1]; 24 h, replicate 2): 22% and 45%
- Population Normal (%) (Fibroblast [1]; 24 h, replicate 2): 61%
- Population Tubulin-Different-Phenotype (%) (Fibroblast [1]; 24 h, replicate 2): 27% and 72%
- Total Cell Count (Fibroblast [1]; 24 h, replicate 2): 81 and 106
- Population Apoptotic (%) (HEK-293T [2]; 12 h, replicate 1): 44% and 18%
- Population Fragmented Nuclei (%) (HEK-293T [2]; 12 h, replicate 1): 29% and 10%
- Population Healthy Nuclei (%) (HEK-293T [2]; 12 h, replicate 1): 31% and 58%
- Population Hoechst High Intensity Objects (%) (HEK-293T [2]; 12 h, replicate 1): 18% and 13%
- Population Membrane Permeable-Phenotype (%) (HEK-293T [2]; 12 h, replicate 1): 15% and 21%
- Population Mitotic Cells (%) (HEK-293T [2]; 12 h, replicate 1): 55% and 81%
- Population Normal (%) (HEK-293T [2]; 12 h, replicate 1): 81% and 86%
- Population Pyknosed Nuclei (%) (HEK-293T [2]; 12 h, replicate 1): 38% and 30%
- Population Tubulin-Different-Phenotype (%) (HEK-293T [2]; 12 h, replicate 1): 77% and 61%
- Total Cell Count (HEK-293T [2]; 12 h, replicate 1): 539 and 544
- Population Fragmented Nuclei (%) (HEK-293T [2]; 12 h, replicate 2): 3%
- Population Healthy Nuclei (%) (HEK-293T [2]; 12 h, replicate 2): 76%
- Population Hoechst High Intensity Objects (%) (HEK-293T [2]; 12 h, replicate 2): 2% and 5%
- Population Membrane Permeable-Phenotype (%) (HEK-293T [2]; 12 h, replicate 2): 18% and 12%
- Population Mitochondria Different-Phenotype (%) (HEK-293T [2]; 12 h, replicate 2): 31% and 62%
- Population Mitotic Cells (%) (HEK-293T [2]; 12 h, replicate 2): 93% and 80%
- Population Normal (%) (HEK-293T [2]; 12 h, replicate 2): 97% and 94%
- Population Pyknosed Nuclei (%) (HEK-293T [2]; 12 h, replicate 2): 19%
- Population Tubulin-Different-Phenotype (%) (HEK-293T [2]; 12 h, replicate 2): 87% and 96%
- Total Cell Count (HEK-293T [2]; 12 h, replicate 2): 982 and 1003
- Population Healthy Nuclei (%) (HEK-293T [2]; 24 h, replicate 1): 30% and 54%
- Population Hoechst High Intensity Objects (%) (HEK-293T [2]; 24 h, replicate 1): 21% and 9%
- Population Membrane Permeable-Phenotype (%) (HEK-293T [2]; 24 h, replicate 1): 9% and 11%
- Population Mitotic Cells (%) (HEK-293T [2]; 24 h, replicate 1): 53% and 84%
- Population Normal (%) (HEK-293T [2]; 24 h, replicate 1): 78% and 90%
- Population Pyknosed Nuclei (%) (HEK-293T [2]; 24 h, replicate 1): 36% and 34%
- Population Tubulin-Different-Phenotype (%) (HEK-293T [2]; 24 h, replicate 1): 77% and 76%
- Total Cell Count (HEK-293T [2]; 24 h, replicate 1): 579 and 547
- Population Apoptotic (%) (HEK-293T [2]; 24 h, replicate 2): 6% and 12%
- Population Fragmented Nuclei (%) (HEK-293T [2]; 24 h, replicate 2): 3% and 7%
- Population Healthy Nuclei (%) (HEK-293T [2]; 24 h, replicate 2): 47% and 61%
- Population Hoechst High Intensity Objects (%) (HEK-293T [2]; 24 h, replicate 2): 3% and 6%
- Population Membrane Permeable-Phenotype (%) (HEK-293T [2]; 24 h, replicate 2): 7% and 10%
- Population Mitochondria Different-Phenotype (%) (HEK-293T [2]; 24 h, replicate 2): 28% and 53%
- Population Mitotic Cells (%) (HEK-293T [2]; 24 h, replicate 2): 93% and 87%
- Population Normal (%) (HEK-293T [2]; 24 h, replicate 2): 96% and 93%
- Population Pyknosed Nuclei (%) (HEK-293T [2]; 24 h, replicate 2): 48% and 30%
- Population Tubulin-Different-Phenotype (%) (HEK-293T [2]; 24 h, replicate 2): 91% and 83%
- Total Cell Count (HEK-293T [2]; 24 h, replicate 2): 956 and 1101
- Population Apoptotic (%) (U2OS [3]; 12 h, replicate 1): 60% and 78%
- Population Fragmented Nuclei (%) (U2OS [3]; 12 h, replicate 1): 8% and 12%
- Population Healthy Nuclei (%) (U2OS [3]; 12 h, replicate 1): 81% and 61%
- Population Hoechst High Intensity Objects (%) (U2OS [3]; 12 h, replicate 1): 4% and 3%
- Population Membrane Permeable-Phenotype (%) (U2OS [3]; 12 h, replicate 1): 46% and 31%
- Population Mitochondria Different-Phenotype (%) (U2OS [3]; 12 h, replicate 1): 32% and 71%
- Population Mitotic Cells (%) (U2OS [3]; 12 h, replicate 1): 40% and 21%
- Population Normal (%) (U2OS [3]; 12 h, replicate 1): 95% and 96%
- Population Pyknosed Nuclei (%) (U2OS [3]; 12 h, replicate 1): 10% and 25%
- Population Tubulin-Different-Phenotype (%) (U2OS [3]; 12 h, replicate 1): 88% and 100%
- Total Cell Count (U2OS [3]; 12 h, replicate 1): 145 and 156
- Population Apoptotic (%) (U2OS [3]; 12 h, replicate 2): 75% and 76%
- Population Fragmented Nuclei (%) (U2OS [3]; 12 h, replicate 2): 11% and 18%
- Population Healthy Nuclei (%) (U2OS [3]; 12 h, replicate 2): 82% and 57%
- Population Hoechst High Intensity Objects (%) (U2OS [3]; 12 h, replicate 2): 21% and 7%
- Population Membrane Permeable-Phenotype (%) (U2OS [3]; 12 h, replicate 2): 30% and 61%
- Population Mitochondria Different-Phenotype (%) (U2OS [3]; 12 h, replicate 2): 46% and 96%
- Population Mitotic Cells (%) (U2OS [3]; 12 h, replicate 2): 25% and 24%
- Population Normal (%) (U2OS [3]; 12 h, replicate 2): 78% and 92%
- Population Tubulin-Different-Phenotype (%) (U2OS [3]; 12 h, replicate 2): 94%
- Total Cell Count (U2OS [3]; 12 h, replicate 2): 110 and 80
- Population Apoptotic (%) (U2OS [3]; 24 h, replicate 1): 66% and 77%
- Population Fragmented Nuclei (%) (U2OS [3]; 24 h, replicate 1): 10%
- Population Healthy Nuclei (%) (U2OS [3]; 24 h, replicate 1): 76% and 58%
- Population Hoechst High Intensity Objects (%) (U2OS [3]; 24 h, replicate 1): 5%
- Population Membrane Permeable-Phenotype (%) (U2OS [3]; 24 h, replicate 1): 28% and 82%
- Population Mitochondria Different-Phenotype (%) (U2OS [3]; 24 h, replicate 1): 38% and 96%
- Population Mitotic Cells (%) (U2OS [3]; 24 h, replicate 1): 33% and 22%
- Population Normal (%) (U2OS [3]; 24 h, replicate 1): 94%
- Population Pyknosed Nuclei (%) (U2OS [3]; 24 h, replicate 1): 14% and 23%
- Population Tubulin-Different-Phenotype (%) (U2OS [3]; 24 h, replicate 1): 78%
- Total Cell Count (U2OS [3]; 24 h, replicate 1): 159 and 158
- Population Apoptotic (%) (U2OS [3]; 24 h, replicate 2): 65% and 61%
- Population Fragmented Nuclei (%) (U2OS [3]; 24 h, replicate 2): 18% and 15%
- Population Healthy Nuclei (%) (U2OS [3]; 24 h, replicate 2): 48% and 67%
- Population Hoechst High Intensity Objects (%) (U2OS [3]; 24 h, replicate 2): 10% and 12%
- Population Membrane Permeable-Phenotype (%) (U2OS [3]; 24 h, replicate 2): 86%
- Population Mitochondria Different-Phenotype (%) (U2OS [3]; 24 h, replicate 2): 100% and 57%
- Population Mitotic Cells (%) (U2OS [3]; 24 h, replicate 2): 34% and 38%
- Population Normal (%) (U2OS [3]; 24 h, replicate 2): 89% and 87%
- Population Pyknosed Nuclei (%) (U2OS [3]; 24 h, replicate 2): 32% and 17%
- Population Tubulin-Different-Phenotype (%) (U2OS [3]; 24 h, replicate 2): 100% and 71%
- Total Cell Count (U2OS [3]; 24 h, replicate 2): 83 and 123
- Growth Rate (HEK-293T [4]; [7]): 0
- Growth Rate (HEK-293T [4]; [8]): 0
- Growth Rate (HEK-293T [4]; [9]): 0
- Growth Rate (HEK-293T [4]; [10]): 0
- Growth Rate (HEK-293T [4]; [11]): 0
- Growth Rate (Fibroblast [5]; [7]): 0
- Growth Rate (Fibroblast [5]; [9]): 0
- Growth Rate (Fibroblast [5]; [12]): 1
- Growth Rate (Fibroblast [5]; [10]): 0
- Growth Rate (Fibroblast [5]; [11]): 0
- Growth Rate (U2OS [6]; 0 h, replicate number 2, timepoint 0 hours): 0
- Growth Rate (U2OS [6]; [8]): 1
- Growth Rate (U2OS [6]; [9]): 0
- Growth Rate (U2OS [6]; [12]): 1
- Growth Rate (U2OS [6]; [10]): 0
- Growth Rate (U2OS [6]; [11]): 0
